Experimental data pooled from the literature.
Compare with care: the assays were run in different laboratories.
Target: Mitogen-activated protein kinase kinase kinase kinase 3 (MAP4K3, Homo sapiens, UniProt Q8IVH8)
One construct used (Q8IVH8 1-894): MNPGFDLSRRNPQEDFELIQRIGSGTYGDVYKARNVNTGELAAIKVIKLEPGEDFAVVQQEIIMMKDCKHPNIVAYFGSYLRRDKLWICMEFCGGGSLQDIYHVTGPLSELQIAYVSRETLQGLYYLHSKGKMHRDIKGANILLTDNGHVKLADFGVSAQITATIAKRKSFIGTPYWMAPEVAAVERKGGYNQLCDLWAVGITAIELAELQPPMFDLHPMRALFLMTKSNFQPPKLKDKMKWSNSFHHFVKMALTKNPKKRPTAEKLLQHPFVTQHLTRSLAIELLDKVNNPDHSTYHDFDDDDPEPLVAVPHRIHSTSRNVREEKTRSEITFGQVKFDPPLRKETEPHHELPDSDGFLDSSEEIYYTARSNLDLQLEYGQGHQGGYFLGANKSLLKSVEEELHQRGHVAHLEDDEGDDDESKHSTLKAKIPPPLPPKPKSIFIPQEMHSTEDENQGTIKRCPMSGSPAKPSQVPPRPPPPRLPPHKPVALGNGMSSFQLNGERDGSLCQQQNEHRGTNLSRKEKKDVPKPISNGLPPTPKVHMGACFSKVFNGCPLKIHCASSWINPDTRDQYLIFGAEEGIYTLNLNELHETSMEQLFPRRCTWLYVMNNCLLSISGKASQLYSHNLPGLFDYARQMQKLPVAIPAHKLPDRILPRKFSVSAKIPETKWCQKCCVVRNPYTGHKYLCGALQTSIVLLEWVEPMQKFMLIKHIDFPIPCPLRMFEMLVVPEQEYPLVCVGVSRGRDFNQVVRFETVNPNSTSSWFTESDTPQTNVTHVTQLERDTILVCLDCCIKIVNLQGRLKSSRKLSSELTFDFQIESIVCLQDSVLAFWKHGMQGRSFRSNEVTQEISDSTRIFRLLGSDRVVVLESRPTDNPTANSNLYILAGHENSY

Cc1cnc(Nc2ccc(C(=O)N3CCC(N4CCCC4)CC3)cc2)nc1-c1cc2ccccc2s1  remaining binding (binding; competition with immobilised ligand; 1 µM): 50%
CCN1CCN(Cc2ccc(C(=O)Nc3ccc(C)c(Oc4ccc5c(c4)CC(=O)N5)c3)cc2C(F)(F)F)CC1  remaining binding (binding; competition with immobilised ligand; 1 µM): 76%
CN(C)c1ncc(F)c(-c2cnn3ncccc23)n1  remaining binding (binding; 1 µM): 100%
O=C(N1CCS(=O)(=O)CC1)N1C[C@H](c2ccc(OC(F)(F)F)cc2)C[C@H](c2nc(C3CC3)no2)C1  remaining binding (cell-free assay; competition with immobilised ligand; 1 µM): 100%
O=C(c1ccc(Nc2nccc(-c3cc4ccccc4s3)n2)cc1)N1CCC(N2CCCC2)CC1  remaining binding (binding; competition with immobilised ligand; 1 µM): 93%
COc1ccnn2ncc(-c3ccnc(N(C)C)n3)c12  remaining binding (binding; 1 µM): 100%
CNC(=O)[C@@H]1CC[C@@H](n2c(-c3ccc4cnccc4c3)nc3ccc(C(=O)NCc4cccc(C(N)=O)c4)cc32)C1  remaining binding (binding; competition with immobilised ligand; 1 µM): 100%
Nc1c(C(=O)NCc2ccc(C(=O)NCCCC3CCCCC3)cc2)cnn1-c1ccccc1  remaining binding (cell-free assay; competition with immobilised ligand; 0.1 µM): 100%
N[C@@H]1CCN(c2nccc(-c3cnn4ncccc34)n2)C1  remaining binding (binding; 1 µM): 76%
O=C(NCC1CCOCC1)c1n[nH]cc1NC(=O)c1c(F)cccc1F  remaining binding (binding; competition with immobilised ligand; 1 µM): 82%
F[C@@H]1CCN(c2nccc(-c3cnn4ncccc34)n2)C1  remaining binding (binding; 1 µM): 100%
COc1cnc(Nc2cccc(S(N)(=O)=O)c2)nc1N1CCN(c2ccccc2)C(=O)C1  remaining binding (binding; competition with immobilised ligand; 1 µM): 95%
CCS(=O)(=O)c1cc2cc(C[C@@](O)(CC(C)(C)c3ccc(F)cc3C(N)=O)C(F)(F)F)[nH]c2cn1  remaining binding (cell-free assay; competition with immobilised ligand; 1 µM): 82%
CN(C)c1nccc(-c2cnc3ncccn23)n1  remaining binding (binding; 1 µM): 100%
NS(=O)(=O)c1cc(NC(=O)Cc2ccccc2)ccc1Oc1cccc(Cl)c1  remaining binding (cell-free assay; competition with immobilised ligand; 1 µM): 100%
CN(CCCC(F)(F)F)c1nccc(-c2cnn3ncccc23)n1  remaining binding (binding; 1 µM): 100%
Nc1cnc(N2CCc3cc(S(=O)(=O)Nc4c(F)cc(Cl)cc4F)cc(N4CCCC4=O)c32)nc1  remaining binding (cell-free assay; competition with immobilised ligand; 1 µM): 93%
FC(F)(F)Oc1cccc(-c2cnc3ccc(-c4ccncc4)nn23)c1  remaining binding (cell-free assay; competition with immobilised ligand; 5 µM): 86%
O=C(NCCCN1CCOCC1)c1ccc(Nc2nccc(-c3cc4ccccc4s3)n2)cc1  remaining binding (binding; competition with immobilised ligand; 1 µM): 65%
O=C(Nc1cccnn1)N1CCC(=Cc2cccc(Oc3ccc(C(F)(F)F)cn3)c2)CC1  remaining binding (cell-free assay; competition with immobilised ligand; 1 µM): 100%
